Data on 10 molecules can be found in ChEMBL document CHEMBL1122124, “Synthesis and immunoadjuvant activities of 2-acetamido-5-O-acetyl-6-O-acyl-2-deoxy-3-O-[(R)-2-propionyl-L-alanyl-D- isoglutamine]-D-glucofuranoses as potential prodrug forms of 6-O-Acyl Derivatives of N-acetylmuramyl dipeptide” (1982).

Holding throughout (format): functional
For test [1], the species on record is Mus musculus. Nature of the test: Tested for antibody response of mice injected with Bovine serum Albumin(BSA) at 50 ug/dose in experiment 5.
Test [2] is filed under the species Mus musculus. Nature of the test: Tested for antibody response in mice injected with various Hepatitis B Vaccine at 50 ug/dose in experiment 1. Put shortly: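 Female 5-week-old ICR mice, groups of 20, injected subcutaneously with 0.5 mL holding 1.25 μg aqueous hepatitis B vaccine (plasma-derived) mixed with 50 μg analogue in PBS (pH 7.5). Controls were aqueous vaccine alone and alum-adsorbed vaccine at 1.25 μg. Mice bled from vena cava at 6 weeks. Anti-HBs measured by radioimmunoassay; geometric mean titer reported as reciprocal serum dilution, plus responder count.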

Test [3] is filed under the species Mus musculus. Nature of the test: Tested for antibody response of mice injected with Bovine serum Albumin(BSA) at 5 ug/dose in experiment 1.
For test [4], the species on record is Mus musculus. Nature of the test: Tested for antibody response of mice injected with Bovine serum Albumin(BSA) at 50 ug/dose in experiment 1. Put shortly:
(§1)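 Female ICR/Ha mice, 5–6 weeks old, groups of six, given one subcutaneous injection between the shoulders of 0.25 mL PBS containing 100 μg BSA monomer plus analogue (dissolved or sonicated). Boosted at day 21 with 100 μg BSA alone, bled at day 31. Anti-BSA passive hemagglutination was run on sheep-RBC-adsorbed sera with twofold dilutions on BSA-coated sheep cells. Result is the group geometric mean reciprocal titer.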

For test [5], the species on record is Mus musculus. The test can be described thus: Tested for antibody response of mice injected with Bovine serum Albumin(BSA) at 5 ug/dose in experiment 5. The method, boiled down:
as §1

The species entered for test [6] is Mus musculus. The test can be described thus: Tested for antibody response of mice injected with Bovine serum Albumin(BSA) at 5 ug/dose in experiment 6. The method, boiled down: as §1
The species named for test [7] is Mus musculus. The test can be described thus: Tested for antibody response of mice injected with Bovine serum Albumin(BSA) at 50 ug/dose in experiment 6.
The species named for test [8] is Mus musculus. Nature of the test: Tested for antibody response of mice injected with Bovine serum Albumin(BSA) at 50 ug/dose in experiment 2. Put shortly:
as §1

Test [9] is filed under the species Mus musculus. The test can be described thus: Tested for antibody response of mice injected with Bovine serum Albumin(BSA) at 50 ug/dose in experiment 3. The method, boiled down:
as §1

Test [10] is filed under the species Mus musculus. Nature of the test: Tested for antibody response of mice injected with Bovine serum Albumin(BSA) at 50 ug/dose in experiment 4.

Some results are limits rather than exact numbers.

Take `CCCCCCCCCCCCCCCCCC(=O)OCC(OC(C)=O)C1OC(O)C(NC(C)=O)C1OC(C)C(=O)N[C@@H](C)C(=O)NC(CCC(=O)O)C(N)=O` (stereo not given in full): the Geometric mean worked out at 215.51 in the test listed under Mus musculus [1]; 69.6 in the test listed under Mus musculus [2]; 28.12 in the test listed under Mus musculus [3]; 1408.52 in the test listed under Mus musculus [4]; 107.76 in the test filed under Mus musculus [5].
As to `COC1OC(C(O)CO)C(OC(C)C(=O)N[C@@H](C)C(=O)NC(CCC(=O)O)C(N)=O)C1NC(C)=O` (stereo not given in full), the Geometric mean in the test filed under Mus musculus [3] and in the test filed under Mus musculus [4] was 10.7 each time.
As to `CCCCCCCCCCCCCCCCCC(=O)NCC1OC(O)C(NC(C)=O)C(O[C@H](C)C(=O)N[C@@H](C)C(=O)NC(CCC(=O)O)C(N)=O)C1O` (stereo not given in full), the Geometric mean in the test filed under Mus musculus [3] and in the test filed under Mus musculus [4] was under 3 each time.
Turning to `CC(=O)NCC1OC(O)C(NC(C)=O)C(O[C@H](C)C(=O)N[C@@H](C)C(=O)NC(CCC(=O)O)C(N)=O)C1O` (stereo not given in full), the Geometric mean in the test filed under Mus musculus [3] was 6.17; in the test filed under Mus musculus [4] it was 7.78.
The like results for `CC(=O)NC1C(O)OC(COC(C)=O)C(OC(C)=O)C1O[C@H](C)C(=O)N[C@@H](C)C(=O)NC(CCC(=O)O)C(N)=O` (stereo not given in full) were, in that order, 4.36 and 384.
In the case of `CCCCCCCCCCCCCCCCCCCCCC(=O)OC(C)(C)C(=O)OCC1OC(O)C(NC(C)=O)C(O[C@H](C)C(=O)N[C@@H](C)C(=O)NC(CCC(=O)O)C(N)=O)C1O` (stereo not given in full), the Geometric mean amounted to 431 in the test listed under Mus musculus [3], 823.12 in the test listed under Mus musculus [6], 716.57 in the test listed under Mus musculus [7] and 768 in the test filed under Mus musculus [4].
With `CCCCCCCCCCCCCCCCCCCCCC(=O)OC(C)(C)C(=O)OCC(OC(C)=O)C1OC(O)C(NC(C)=O)C1OC(C)C(=O)N[C@@H](C)C(=O)NC(CCC(=O)O)C(N)=O` (stereo not given in full), the Geometric mean in the test listed under Mus musculus [2] came out at 303.6; in the test listed under Mus musculus [3], 543.06; in the test listed under Mus musculus [4], 215.51.
`CCCCCCCCCCCCCCCCCC(=O)OCC1OC(O)C(NC(C)=O)C(O[C@H](C)C(=O)N[C@@H](C)C(=O)NC(CCC(=O)O)C(N)=O)C1O` (stereo not given in full): the results for the Geometric mean in the test listed under Mus musculus [3] and in the test filed under Mus musculus [4] were 271.53 and 995.97, respectively.
For `CC(=O)NC1C(O)OC(C(COC(C)=O)OC(C)=O)C1OC(C)C(=O)N[C@@H](C)C(=O)NC(CCC(=O)O)C(N)=O` (stereo not given in full), the Geometric mean is 38.1 in the test filed under Mus musculus [2]; 31.12 in the test listed under Mus musculus [3]; 13.08 in the test listed under Mus musculus [6]; 113.49 in the test listed under Mus musculus [7]; 271.53 in the test listed under Mus musculus [4].
Take `CC(=O)N[C@H]1C(O)O[C@H](CO)[C@@H](O)[C@@H]1O[C@H](C)C(=O)N[C@@H](C)C(=O)N[C@H](CCC(=O)O)C(N)=O` (stereo not given in full) [MURAMYL DIPEPTIDE]: the Geometric mean in the test filed under Mus musculus [1] is reported as 28.26; in the test filed under Mus musculus [8], 215.51; in the test listed under Mus musculus [3] it was 28.12; in the test filed under Mus musculus [9], 241.9; in the test filed under Mus musculus [7] it was 179.14; in the test listed under Mus musculus [4], 592.21. The values for the Geometric mean in the test filed under Mus musculus [5] and in the test listed under Mus musculus [10] were under 3 and 1536, respectively.
